Experimental data reported in ChEMBL document CHEMBL1128347, “Non-peptidic inhibitors of human leukocyte elastase. 4. Design, synthesis, and in vitro and in vivo activity of a series of beta-carbolinone-containing trifluoromethyl ketones” (J Med Chem, 1995).

Assays:
Neutrophil elastase = biological target: T1, Neutrophil elastase (Homo sapiens, UniProt P08246); experiment: In vitro inhibitory activity against human leukocyte elastase (HLE) mediated hydrolysis of the synthetic substrate MeO-Suc-Ala-Ala-Pro-Val-pNA
T1 sequence (P08246 whole entry): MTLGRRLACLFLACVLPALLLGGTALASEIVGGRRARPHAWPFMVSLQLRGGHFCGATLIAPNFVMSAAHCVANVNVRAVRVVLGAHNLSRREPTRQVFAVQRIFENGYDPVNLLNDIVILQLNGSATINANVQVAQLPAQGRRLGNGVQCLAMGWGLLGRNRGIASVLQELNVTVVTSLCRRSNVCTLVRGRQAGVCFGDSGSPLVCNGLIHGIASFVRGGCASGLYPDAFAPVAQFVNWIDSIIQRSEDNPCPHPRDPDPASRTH

Chymotrypsinogen A [1] = biological target: T2, Chymotrypsinogen A (Bos taurus, UniProt P00766); experiment: Inhibitory activity against bovine chymotrypsin; No inhibition at the highest concentration tested (>150 uM)
[2] = Ratio of the Ki value towards bovine chymotrypsin to that of HLE.
Outline: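 Selectivity ratio computed as Ki against bovine pancreatic chymotrypsin divided by Ki against human leukocyte elastase. The elastase Ki came from inhibition of enzyme-catalysed hydrolysis of the chromogenic substrate MeOSuc-Ala-Ala-Pro-Val-pNA.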

Chymotrypsinogen A [3] = biological target: T2, Chymotrypsinogen A; experiment: Inhibitory activity against bovine chymotrypsin
Prothrombin = Prothrombin (Homo sapiens, UniProt P00734); experiment: Inhibitory activity against human thrombin mediated hydrolysis of the synthetic substrate […]; No inhibition at the highest concentration tested (400 uM)
[4] = biological target: T3, Angiotensin-converting enzyme (Oryctolagus cuniculus, UniProt P12822); experiment: Inhibitory activity against rabbit Angiotensin I converting enzyme
T3 sequence (P12822 whole entry): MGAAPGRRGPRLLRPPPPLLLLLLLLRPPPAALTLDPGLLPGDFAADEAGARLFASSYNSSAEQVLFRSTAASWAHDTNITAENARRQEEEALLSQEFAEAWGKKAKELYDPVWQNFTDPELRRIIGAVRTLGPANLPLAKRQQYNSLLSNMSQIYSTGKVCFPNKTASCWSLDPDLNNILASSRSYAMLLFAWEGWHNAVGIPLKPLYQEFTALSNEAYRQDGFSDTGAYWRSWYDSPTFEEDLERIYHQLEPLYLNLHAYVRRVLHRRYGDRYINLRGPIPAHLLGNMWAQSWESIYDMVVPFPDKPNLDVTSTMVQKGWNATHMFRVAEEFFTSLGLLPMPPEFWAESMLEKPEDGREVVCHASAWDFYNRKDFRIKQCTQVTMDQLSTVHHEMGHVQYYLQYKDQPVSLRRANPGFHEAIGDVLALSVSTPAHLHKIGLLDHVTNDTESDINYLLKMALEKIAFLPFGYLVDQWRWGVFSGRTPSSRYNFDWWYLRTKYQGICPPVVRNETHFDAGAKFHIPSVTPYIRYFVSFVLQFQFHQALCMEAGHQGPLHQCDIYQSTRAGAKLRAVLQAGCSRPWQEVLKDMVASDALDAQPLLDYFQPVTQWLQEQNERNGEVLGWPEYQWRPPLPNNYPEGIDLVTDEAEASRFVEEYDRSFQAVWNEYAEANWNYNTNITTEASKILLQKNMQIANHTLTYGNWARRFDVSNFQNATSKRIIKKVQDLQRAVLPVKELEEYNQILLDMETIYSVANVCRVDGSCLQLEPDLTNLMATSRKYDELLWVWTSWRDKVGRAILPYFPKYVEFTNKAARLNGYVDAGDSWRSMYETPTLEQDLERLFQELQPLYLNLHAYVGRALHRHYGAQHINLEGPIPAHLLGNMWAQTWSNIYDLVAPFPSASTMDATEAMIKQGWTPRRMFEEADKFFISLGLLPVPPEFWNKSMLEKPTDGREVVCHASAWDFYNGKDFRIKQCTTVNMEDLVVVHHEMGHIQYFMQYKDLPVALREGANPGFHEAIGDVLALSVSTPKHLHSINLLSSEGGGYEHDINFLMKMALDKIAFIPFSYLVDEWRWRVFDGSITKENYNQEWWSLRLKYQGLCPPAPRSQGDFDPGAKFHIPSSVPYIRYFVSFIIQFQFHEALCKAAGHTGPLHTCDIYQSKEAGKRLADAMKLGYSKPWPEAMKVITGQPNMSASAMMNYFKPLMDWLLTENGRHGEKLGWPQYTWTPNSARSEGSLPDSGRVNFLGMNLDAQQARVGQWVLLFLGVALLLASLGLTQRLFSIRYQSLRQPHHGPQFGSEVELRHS

Acetylcholinesterase = Acetylcholinesterase (Electrophorus electricus, UniProt O42275); experiment: Inhibitory activity against electric eel Acetylcholinesterase; No inhibition at the highest concentration tested (400 uM)
Chain of Acetylcholinesterase (O42275 whole entry): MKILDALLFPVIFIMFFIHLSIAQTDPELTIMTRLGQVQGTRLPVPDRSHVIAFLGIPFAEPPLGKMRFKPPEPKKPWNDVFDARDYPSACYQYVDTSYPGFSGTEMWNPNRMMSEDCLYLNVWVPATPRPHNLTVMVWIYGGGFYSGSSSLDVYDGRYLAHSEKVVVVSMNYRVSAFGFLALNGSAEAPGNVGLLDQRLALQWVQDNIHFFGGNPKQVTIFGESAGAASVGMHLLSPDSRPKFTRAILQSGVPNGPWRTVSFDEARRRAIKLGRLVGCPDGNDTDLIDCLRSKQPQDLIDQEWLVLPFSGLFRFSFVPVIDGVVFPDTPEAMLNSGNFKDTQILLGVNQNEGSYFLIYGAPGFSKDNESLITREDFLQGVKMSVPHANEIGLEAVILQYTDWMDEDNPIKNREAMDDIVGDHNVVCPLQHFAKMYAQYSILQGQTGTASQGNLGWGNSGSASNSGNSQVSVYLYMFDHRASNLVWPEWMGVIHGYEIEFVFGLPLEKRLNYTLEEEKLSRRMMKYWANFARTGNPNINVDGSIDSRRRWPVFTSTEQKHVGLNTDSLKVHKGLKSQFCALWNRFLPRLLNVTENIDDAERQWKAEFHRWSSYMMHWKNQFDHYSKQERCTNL

Cathepsin G = biological target: T4, Cathepsin G (Homo sapiens, UniProt P08311); experiment: Inhibitory activity against human cathepsin G.
T4 sequence (P08311 whole entry): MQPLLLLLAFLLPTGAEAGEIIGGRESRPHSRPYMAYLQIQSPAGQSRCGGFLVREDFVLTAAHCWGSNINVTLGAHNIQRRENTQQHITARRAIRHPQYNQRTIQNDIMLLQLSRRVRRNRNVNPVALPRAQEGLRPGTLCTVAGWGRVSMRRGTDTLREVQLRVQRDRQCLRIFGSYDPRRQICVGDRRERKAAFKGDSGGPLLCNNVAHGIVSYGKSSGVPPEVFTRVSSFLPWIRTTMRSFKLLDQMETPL

Serine protease 1 = biological target: T5, Serine protease 1 (Bos taurus, UniProt P00760); experiment: Inhibitory activity against bovine trypsin; No inhibition at the highest concentration tested (400 uM)
T5 sequence (P00760 whole entry): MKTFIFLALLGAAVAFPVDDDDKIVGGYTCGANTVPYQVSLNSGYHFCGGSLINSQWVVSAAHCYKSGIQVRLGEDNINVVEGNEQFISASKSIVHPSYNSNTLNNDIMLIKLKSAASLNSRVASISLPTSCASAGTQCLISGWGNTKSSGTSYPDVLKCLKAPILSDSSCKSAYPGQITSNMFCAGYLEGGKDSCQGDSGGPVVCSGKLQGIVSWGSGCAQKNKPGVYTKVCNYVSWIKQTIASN

Papain = biological target: T6, Papain (Carica papaya, UniProt P00784); experiment: Inhibitory activity against papain; No inhibition at the highest concentration tested (400 uM)
T6 sequence (P00784 whole entry): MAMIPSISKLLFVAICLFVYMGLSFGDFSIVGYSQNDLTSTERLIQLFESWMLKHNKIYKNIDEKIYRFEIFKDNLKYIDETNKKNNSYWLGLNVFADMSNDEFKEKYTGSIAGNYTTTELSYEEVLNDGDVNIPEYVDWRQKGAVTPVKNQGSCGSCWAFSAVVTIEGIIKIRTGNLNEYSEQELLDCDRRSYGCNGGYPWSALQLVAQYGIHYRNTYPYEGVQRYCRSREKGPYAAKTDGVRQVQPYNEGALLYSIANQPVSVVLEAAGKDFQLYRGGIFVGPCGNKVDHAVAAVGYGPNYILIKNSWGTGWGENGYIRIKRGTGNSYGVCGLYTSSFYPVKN

Row | Ki (Neutrophil elastase) [µM] | SMILES | also measured
1 | 0.0049 | CC(C)C(NC(=O)Cn1c(-c2ccccc2)cc2c3cccc(C=O)c3nc-2c1O)C(=O)C(F)(F)F (configuration not stated) | –
2 | 0.35 | COc1ccc2nc3c(O)n(CC(=O)NC(C(=O)C(F)(F)F)C(C)C)ccc-3c2c1 (configuration not stated) | –
3 | 0.34 | CCOC(=O)c1ccc2c3ccn(CC(=O)NC(C(=O)C(F)(F)F)C(C)C)c(O)c-3nc2c1 (configuration not stated) | –
4 | 1.1 | CC(C)C(NC(=O)CN1CCc2c([nH]c3ccccc23)C1=O)C(=O)C(F)(F)F (configuration not stated) | –
5 | 0.027 | CC(C)C(NC(=O)CN1CCc2c([nH]c3c(C(=O)O)cccc23)C1=O)C(=O)C(F)(F)F (configuration not stated) | –
6 | 0.019 | CC(C)c1cc2c3cccc(C(=O)O)c3nc-2c(O)n1CC(=O)NC(C(=O)C(F)(F)F)C(C)C (configuration not stated) | –
7 | 0.024 | COC(=O)Oc1cccc2c3cc(-c4ccccc4)n(CC(=O)NC(C(=O)C(F)(F)F)C(C)C)c(O)c-3nc12 (configuration not stated) | –
8 | 0.017 | COc1cccc2c3cc(-c4ccccc4)n(CC(=O)NC(C(=O)C(F)(F)F)C(C)C)c(O)c-3nc12 (configuration not stated) | –
9 | 0.29 | CC(C)C(NC(=O)Cn1ccc2c3ccccc3nc-2c1O)C(=O)C(F)(F)F (configuration not stated) | Ki (Chymotrypsinogen A [1]): No inhibition
10 | 0.015 | CC(C)C(NC(=O)Cn1c(-c2ccccc2)cc2c3cccc(OS(C)(=O)=O)c3nc-2c1O)C(=O)C(F)(F)F (configuration not stated) | –
11 | 0.73 | CC(C)C(NC(=O)Cn1ccc2c3cccc(C(N)=O)c3nc-2c1O)C(=O)C(F)(F)F (configuration not stated) | –
12 | 0.21 | CC(C)C(NC(=O)Cn1ccc2c3cc(Cl)ccc3nc-2c1O)C(=O)C(F)(F)F (configuration not stated) | –
13 | 0.054 | CC(C)c1cc2c3ccccc3nc-2c(O)n1CC(=O)NC(C(=O)C(F)(F)F)C(C)C (configuration not stated) | Ratio [2]: 20; Ki (Chymotrypsinogen A [3]): 1.1 µM
14 | 0.0066 | CC(C)C(NC(=O)Cn1c(-c2ccccc2)cc2c3cccc(C#N)c3nc-2c1O)C(=O)C(F)(F)F (configuration not stated) | Ratio [2]: 27; Ki (Chymotrypsinogen A [3]): 0.18 µM
15 | 1 | CC(C)C(NC(=O)CN1CCc2c([nH]c3ccc(Cl)cc23)C1=O)C(=O)C(F)(F)F (configuration not stated) | –
16 | 0.0067 | CC(C)C(NC(=O)Cn1c(-c2ccccc2)cc2c3cccc(O)c3nc-2c1O)C(=O)C(F)(F)F (configuration not stated) | –
17 | 0.028 | CC(C)c1cc2c3cccc(C#N)c3nc-2c(O)n1CC(=O)NC(C(=O)C(F)(F)F)C(C)C (configuration not stated) | –
18 | – | CC(C)C(NC(=O)Cn1c(-c2ccccc2)cc2c3cccc(C(=O)O)c3nc-2c1O)C(=O)C(F)(F)F (configuration not stated) | Ki (Chymotrypsinogen A [3]): 43 µM
19 | 2.5 | CCOC(=O)c1cccc2c3ccn(CC(=O)NC(C(=O)C(F)(F)F)C(C)C)c(O)c-3nc12 (configuration not stated) | –
20 | 1.1 | COc1ccc2[nH]c3c(c2c1)CCN(CC(=O)NC(C(=O)C(F)(F)F)C(C)C)C3=O (configuration not stated) | –
21 | 0.51 | CC(C)C(NC(=O)Cn1ccc2c3ccc(C(=O)O)cc3nc-2c1O)C(=O)C(F)(F)F (configuration not stated) | –
22 | 0.052 | COP(=O)(OC)c1cccc2c3cc(-c4ccccc4)n(CC(=O)NC(C(=O)C(F)(F)F)C(C)C)c(O)c-3nc12 (configuration not stated) | Ratio [2]: 500; Ki (Chymotrypsinogen A [3]): 26 µM
23 | 0.0061 | CC(C)C(NC(=O)Cn1c(-c2ccccc2)cc2c3ccccc3nc-2c1O)C(=O)C(F)(F)F (configuration not stated) | Ratio [2]: 70; Ki (Chymotrypsinogen A [3]): 0.43 µM
24 | 0.13 | COC(=O)c1cccc2c3cc(-c4ccccc4)n(CC(=O)NC(C(=O)C(F)(F)F)C(C)C)c(O)c-3nc12 (configuration not stated) | –
25 | 0.0096 | COP(=O)(OC)c1ccc2nc3c(O)n(CC(=O)NC(C(=O)C(F)(F)F)C(C)C)c(-c4ccccc4)cc-3c2c1 (configuration not stated) | –

Row | SMILES | Ki (Neutrophil elastase) [µM] | also measured
26 | CC(C)C(NC(=O)Cn1ccc2c3cccc(C(=O)O)c3nc-2c1O)C(=O)C(F)(F)F (configuration not stated) | 0.022 | Ki (Prothrombin): No inhibition; Ki [4]: 94 µM; Ki (Acetylcholinesterase): No inhibition; Ki (Chymotrypsinogen A [1]): No inhibition; Ki (Cathepsin G): 130 µM; Ki (Serine protease 1): No inhibition; Ki (Papain): No inhibition
